Laboratory results published in ChEMBL document CHEMBL1772951, “Synthesis of some novel benzofuran-2-yl(4,5-dihyro-3,5-substituted diphenylpyrazol-1-yl) methanones and studies on the antiproliferative effects and reversal of multidrug resistance of human MDR1-gene transfected mouse lymphoma cells in vitro” (Eur J Med Chem, 2011).
Converted amounts (≈) assume the structure as drawn.

Legend:
[1] = target: ATP-dependent translocase ABCB1 (Homo sapiens, UniProt P08183); assay: Inhibition of human MDR1 expressed in mouse L5178Y cells assessed as rhodamine 123 accumulation at 20 ug/ml preincubated for 10 mins before rhodamine 123 challenge measured after 20 mins by flow cytometry relative to wild type; assay type: cell-based
ATP-dependent translocase ABCB1, sequence (P08183 whole entry): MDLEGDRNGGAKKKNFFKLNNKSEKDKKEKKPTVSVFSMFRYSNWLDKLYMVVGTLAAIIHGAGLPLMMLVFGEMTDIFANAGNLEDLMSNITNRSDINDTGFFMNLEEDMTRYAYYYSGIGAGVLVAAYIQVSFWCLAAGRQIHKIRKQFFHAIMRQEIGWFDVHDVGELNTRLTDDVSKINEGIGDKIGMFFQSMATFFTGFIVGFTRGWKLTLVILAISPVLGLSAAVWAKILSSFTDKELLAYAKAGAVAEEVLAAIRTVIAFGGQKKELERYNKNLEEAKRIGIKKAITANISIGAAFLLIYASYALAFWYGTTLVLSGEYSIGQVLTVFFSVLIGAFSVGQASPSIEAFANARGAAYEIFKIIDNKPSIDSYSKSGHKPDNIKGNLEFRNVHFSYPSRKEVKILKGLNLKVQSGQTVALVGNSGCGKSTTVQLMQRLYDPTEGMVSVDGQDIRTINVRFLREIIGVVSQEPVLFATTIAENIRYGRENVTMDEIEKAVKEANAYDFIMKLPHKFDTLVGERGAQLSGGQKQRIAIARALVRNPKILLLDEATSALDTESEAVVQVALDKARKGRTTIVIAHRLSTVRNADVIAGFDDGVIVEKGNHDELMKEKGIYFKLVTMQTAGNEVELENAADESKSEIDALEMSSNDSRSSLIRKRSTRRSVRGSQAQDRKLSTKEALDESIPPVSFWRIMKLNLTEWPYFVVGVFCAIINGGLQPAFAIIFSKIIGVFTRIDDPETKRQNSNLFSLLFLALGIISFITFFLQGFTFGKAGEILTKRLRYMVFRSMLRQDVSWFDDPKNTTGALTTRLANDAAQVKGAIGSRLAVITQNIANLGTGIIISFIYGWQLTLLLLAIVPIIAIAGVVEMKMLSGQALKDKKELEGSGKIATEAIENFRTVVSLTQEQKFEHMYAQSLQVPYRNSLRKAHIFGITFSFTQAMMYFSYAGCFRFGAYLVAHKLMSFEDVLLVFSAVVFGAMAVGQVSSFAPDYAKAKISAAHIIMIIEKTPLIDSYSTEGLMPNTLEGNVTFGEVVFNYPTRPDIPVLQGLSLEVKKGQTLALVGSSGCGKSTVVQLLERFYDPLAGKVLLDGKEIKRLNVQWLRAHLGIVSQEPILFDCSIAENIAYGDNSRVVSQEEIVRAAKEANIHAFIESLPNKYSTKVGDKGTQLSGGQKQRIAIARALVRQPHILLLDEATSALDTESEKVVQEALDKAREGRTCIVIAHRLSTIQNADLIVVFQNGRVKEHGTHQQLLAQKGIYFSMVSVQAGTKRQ
How it was run: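 L5178Y cells were transfected with human MDR1 via pHa MDR1/A retrovirus and kept under 60 ng/ml colchicine, alongside parental cells, in McCoy's 5A with 10% horse serum at 37 °C, 5% CO₂. Cells at 2 × 10⁶/ml in serum-free medium got compound for 10 min at room temperature, then rhodamine 123 for 20 min at 37 °C. Cells were washed twice and read by flow cytometry, with verapamil as positive control. FAR = (MDR treated/MDR control)/(parental treated/parental control). One representative experiment, 1 × 10⁴ cells.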

[2] = tested on: L5178Y MDR1-transfected mouse lymphoma cells (Mus musculus); assay: Antiproliferative activity against mouse MDR1-transfected L5178Y lymphoma cells after 72 hrs by MTT assay; details: L5178Y MDR1, 72 h

SMILES	RFU [1]	IC50 [2]
O=C(c1cc2ccccc2o1)N1N=C(c2ccccc2)CC1c1ccccc1 (centres undefined)	18.8	7.58 µg/mL (≈ 20.7 µM)
Cc1ccc(C2CC(c3ccccc3)=NN2C(=O)c2cc3ccccc3o2)cc1 (centres undefined)	7.59	16.6 µg/mL (≈ 43.6 µM)
O=C(c1cc2ccccc2o1)N1N=C(c2ccccc2)CC1c1ccc([N+](=O)[O-])cc1 (centres undefined)	15.18	4.87 µg/mL (≈ 11.8 µM)
COc1ccc(C2CC(c3ccccc3)=NN2C(=O)c2cc3ccccc3o2)cc1OC (centres undefined)	29.9	6.89 µg/mL (≈ 16.2 µM)
O=C(c1cc2ccccc2o1)N1N=C(c2ccccc2)CC1c1ccc(F)cc1 (centres undefined)	20.06	9.94 µg/mL (≈ 25.8 µM)
O=C(c1cc2ccccc2o1)N1N=C(c2ccccc2)CC1c1ccc(Cl)cc1 (centres undefined)	8.34	5.13 µg/mL (≈ 12.8 µM)
O=C(c1cc2ccccc2o1)N1N=C(c2ccccc2)CC1c1ccccc1Cl (centres undefined)	16.1	6.22 µg/mL (≈ 15.5 µM)
COc1ccc(C2CC(c3ccccc3)=NN2C(=O)c2cc3ccccc3o2)cc1 (centres undefined)	26.77	4.57 µg/mL (≈ 11.5 µM)
O=C(c1cc2ccccc2o1)N1N=C(c2ccc(Cl)cc2)CC1c1ccccc1 (centres undefined)	6.77	13.6 µg/mL (≈ 34 µM)
O=C(c1cc2ccccc2o1)N1N=C(c2ccc(Cl)cc2)CC1c1ccc(Cl)cc1 (centres undefined)	2.9	8.5 µg/mL (≈ 19.5 µM)
COc1ccc(C2CC(c3ccc(Cl)cc3)=NN2C(=O)c2cc3ccccc3o2)cc1 (centres undefined)	5.85	5.74 µg/mL (≈ 13.3 µM)
O=C(c1cc2ccccc2o1)N1N=C(c2ccc(Cl)cc2)CC1c1ccc([N+](=O)[O-])cc1 (centres undefined)	12.61	34.1 µg/mL (≈ 76.5 µM)
O=C(c1cc2ccccc2o1)N1N=C(c2ccc(Cl)cc2)CC1c1ccccc1Cl (centres undefined)	6.02	44.8 µg/mL (≈ 103 µM)
COc1ccc(C2CC(c3ccc(Cl)cc3)=NN2C(=O)c2cc3ccccc3o2)cc1OC (centres undefined)	5.87	6.29 µg/mL (≈ 13.6 µM)
O=C(c1cc2ccccc2o1)N1N=C(c2ccc(F)cc2)CC1c1ccccc1 (centres undefined)	15.82	11.8 µg/mL (≈ 30.6 µM)
O=C(c1cc2ccccc2o1)N1N=C(c2ccc(F)cc2)CC1c1ccc(Cl)cc1 (centres undefined)	6.96	> 50 µg/mL
COc1ccc(C2CC(c3ccc(F)cc3)=NN2C(=O)c2cc3ccccc3o2)cc1 (centres undefined)	8.72	23 µg/mL (≈ 55.5 µM)
O=C(c1cc2ccccc2o1)N1N=C(c2ccc(F)cc2)CC1c1ccc([N+](=O)[O-])cc1 (centres undefined)	12.58	> 50 µg/mL
O=C(c1cc2ccccc2o1)N1N=C(c2ccc(F)cc2)CC1c1ccccc1Cl (centres undefined)	16.94	45.2 µg/mL (≈ 108 µM)
COc1ccc(C2CC(c3ccc(F)cc3)=NN2C(=O)c2cc3ccccc3o2)cc1OC (centres undefined)	16.22	> 50 µg/mL
Cc1ccc(C2CC(c3ccc(F)cc3)=NN2C(=O)c2cc3ccccc3o2)cc1 (centres undefined)	10.52	> 50 µg/mL
O=C(c1cc2ccccc2o1)N1N=C(c2ccc(F)cc2)CC1c1ccc(F)cc1 (centres undefined)	14.56	> 50 µg/mL
